Source: article PMC12746516 (Clinical Pharmacology and Therapeutics, 2025)

Experiments:
HepG2 cells [1] = assay: Cellular respiration assay; assay type: cell-based; conditions: HepG2, 1-hour incubation; for decrease in OCR within predicted physiological range (in words): plasma Cmax to liver Cmax
How it was run: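 HepG2 cells incubated 1 h with test compound (parent compounds or metabolites), then run on a Seahorse XFe96 per the Mito Stress Test Kit protocol. Baseline oxygen consumption rate is expressed as fold change versus 0.2% DMSO vehicle. The physiological range spans predicted plasma Cmax to predicted liver Cmax, from a PBPK model using the liver:blood Kp.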

human BSEP = human BSEP (Homo sapiens, UniProt O95342); assay: BSEP inhibition, taurocholate uptake in HEK293 human BSEP vesicles; assay type: biochemical
Chain of human BSEP (O95342 whole entry): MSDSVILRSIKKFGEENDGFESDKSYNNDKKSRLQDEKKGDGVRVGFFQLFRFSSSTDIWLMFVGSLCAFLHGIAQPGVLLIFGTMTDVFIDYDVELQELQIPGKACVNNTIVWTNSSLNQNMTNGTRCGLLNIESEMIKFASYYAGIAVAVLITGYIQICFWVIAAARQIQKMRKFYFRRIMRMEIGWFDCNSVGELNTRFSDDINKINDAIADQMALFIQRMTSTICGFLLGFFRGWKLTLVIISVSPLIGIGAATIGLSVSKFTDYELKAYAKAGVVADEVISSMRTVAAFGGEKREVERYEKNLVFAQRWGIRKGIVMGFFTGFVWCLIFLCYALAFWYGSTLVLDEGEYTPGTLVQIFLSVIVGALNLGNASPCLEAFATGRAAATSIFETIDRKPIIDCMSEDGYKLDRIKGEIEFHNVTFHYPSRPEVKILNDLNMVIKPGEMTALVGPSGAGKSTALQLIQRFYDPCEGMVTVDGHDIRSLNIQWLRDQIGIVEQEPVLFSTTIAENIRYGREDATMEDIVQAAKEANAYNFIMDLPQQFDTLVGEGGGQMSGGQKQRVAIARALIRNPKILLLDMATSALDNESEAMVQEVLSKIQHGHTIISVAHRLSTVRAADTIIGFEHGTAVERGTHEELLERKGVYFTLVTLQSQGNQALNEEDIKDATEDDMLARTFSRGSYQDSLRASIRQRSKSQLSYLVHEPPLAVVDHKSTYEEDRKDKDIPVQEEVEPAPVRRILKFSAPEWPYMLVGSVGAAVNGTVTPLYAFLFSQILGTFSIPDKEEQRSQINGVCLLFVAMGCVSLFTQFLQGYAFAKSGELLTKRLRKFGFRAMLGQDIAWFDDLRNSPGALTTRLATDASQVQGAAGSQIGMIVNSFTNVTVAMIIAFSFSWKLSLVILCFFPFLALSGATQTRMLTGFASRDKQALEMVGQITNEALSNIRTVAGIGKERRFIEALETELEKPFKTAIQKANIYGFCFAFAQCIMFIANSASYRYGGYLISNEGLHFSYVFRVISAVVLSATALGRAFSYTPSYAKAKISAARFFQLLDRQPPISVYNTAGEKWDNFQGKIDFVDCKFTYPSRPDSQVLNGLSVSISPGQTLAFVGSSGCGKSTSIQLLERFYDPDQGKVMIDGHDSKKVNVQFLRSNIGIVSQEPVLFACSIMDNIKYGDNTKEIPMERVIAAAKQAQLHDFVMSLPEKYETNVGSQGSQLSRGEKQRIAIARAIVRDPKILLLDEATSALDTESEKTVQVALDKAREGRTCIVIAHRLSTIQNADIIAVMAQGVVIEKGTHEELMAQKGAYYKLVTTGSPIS

HepG2 cells [2] = assay: Oxidative stress assay; assay type: cell-based; conditions: HepG2, 24-hour incubation; for concentrations with significant increases in ROS: DHE fluorescence vs 0.2% DMSO
How it was run: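 Intracellular ROS were read by dihydroethidium fluorescence and expressed as fold change versus 0.2% DMSO vehicle, with troglitazone as positive control. Nominal concentrations covered each compound's predicted plasma and liver Cmax (PBPK). Reported values come from the 24-hour exposure; a 1-hour exposure was also run. Plotted with standard deviation; significance by Kruskal–Wallis test.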

liver GSH = conditions: mice, intravenous, after a toxic dose of acetaminophen; cited from earlier work
GSH in the liver = conditions: rats, intravenous administration; cited from earlier work

SMILES	decrease in OCR within predicted physiological range (in words) (HepG2 cells [1])	IC50 (human BSEP) [µM]	magnitude of ROS increase compared with another compound (in words) (HepG2 cells [2])	decrease in OCR at 10 μM (HepG2 cells [1])	concentrations with significant increases in ROS (HepG2 cells [2]) [µM]	further results
CC(C)(CO)c1cc2cc(NC(=O)C3(c4ccc5c(c4)OC(F)(F)O5)CC3)c(F)cc2n1C[C@@H](O)CO [Tezacaftor, tezacaftor]	did not induce a notable decrease in OCR	> 100	–	–	–	–
CC(C)(C)c1cc(C(C)(C)C)c(NC(=O)c2c[nH]c3ccccc3c2=O)cc1O [Ivacaftor, ivacaftor]	induced the most prominent decrease in OCR	> 100	matched or surpassed that of the positive control, troglitazone	~ 50%	–	–
[2H]C([2H])([2H])C(c1cc(C(C)(C)C)c(NC(=O)c2c[nH]c3ccccc3c2=O)cc1O)(C([2H])([2H])[2H])C([2H])([2H])[2H] [Deutivacaftor, deutivacaftor]	–	–	nearly identical levels of ROS increases at the same concentrations as ivacaftor	~ 50%	–	–
Cc1nn(C)cc1S(=O)(=O)NC(=O)c1ccc(-n2ccc(OCC(C)(C)C(F)(F)F)n2)nc1N1C[C@@H](C)CC1(C)C [Elexacaftor, elexacaftor]	induced a decrease in OCR	37.1	–	–	40	–
CC(=O)N[C@@H](CS)C(=O)O [NAC, n‐acetyl cysteine]	–	–	–	–	–	recovery of liver GSH compared with untreated values (liver GSH): 75%; recovery of mitochondrial GSH compared with untreated values (liver GSH): 45%; increase in levels of GSH in the liver (GSH in the liver): 50%
CC(C)(C)c1cc(C(C)(C)CO)c(O)cc1NC(=O)c1c[nH]c2ccccc2c1=O [M1 ivacaftor]	did not induce any notable decrease	–	–	–	100	–
